Experimental data published in ChEMBL document CHEMBL2034945, “Bioactive quassinoids from the seeds of Brucea javanica” (J Nat Prod, 2012).

What was measured:
Format in all cases: functional, cell-based
SK-OV-3 = assay: Cytotoxicity against human SKOV3 cells by MTT assay
In short: (§1)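 Colorimetric MTT assay on human cancer lines: HCT-8 colon, HepG2 hepatoma, BGC-823 gastric, A549 lung epithelial and SKOV3 ovarian. Paclitaxel was the positive control. IC50 was reported.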

HCT-8 = assay: Cytotoxicity against human HCT8 cells by MTT assay; in short: as §1
BGC-823 = assay: Cytotoxicity against human BGC823 cells by MTT assay; in short: as §1
A549 = assay: Cytotoxicity against human A549 cells by MTT assay; in short: as §1
HepG2 = assay: Cytotoxicity against human HepG2 cells by MTT assay; in short: as §1
[1] = Antiinflammatory activity in rat polymorphonuclear leukocytes assessed as inhibition of LPS-stimulated nitric oxide production after 20 mins by Griess method
In short: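 Rat polymorphonuclear leukocytes were stimulated with LPS, and nitric oxide in the culture supernatant was measured by Griess reaction. Supernatant or sodium nitrite standard was mixed 1:1 with Griess reagent (0.1% N-(1-naphthyl)ethylenediamine dihydrochloride plus 1% sulfanilamide in 5% phosphoric acid, combined within 1 h of preparation). After 20 min at room temperature, absorbance was read at 540 nm. Dexamethasone was the positive control. IC50 was reported.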

Row | SMILES | IC50 (SK-OV-3) [µM] | IC50 (HCT-8) [µM] | IC50 (BGC-823) [µM] | IC50 (A549) [µM] | IC50 (HepG2) [µM] | IC50 [1] [µM]
1 | COC(=O)[C@@H](C)[C@@H]1C[C@H]2OC(=O)[C@H](OC(=O)C=C(C)C)[C@H]3[C@]4(C(=O)OC)OC[C@]23[C@H]([C@@H](O)[C@@H]4O)[C@@]1(C)CC(=O)O | > 10 | > 10 | > 10 | > 10 | > 10 | 
2 | COC(=O)[C@@]12OC[C@]34[C@H]([C@@H](O)[C@@H]1O)[C@@]1(C)C=C(O[C@@H]5O[C@H](CO)[C@@H](O)[C@H](O)[C@H]5O)C(=O)[C@@H](C)[C@@H]1C[C@H]3OC(=O)[C@H](OC(=O)C=C(C)C)[C@@H]24 [BRUCEOSIDE A] | > 10 | > 10 | > 10 | > 10 | > 10 | 
3 | COC(=O)[C@@]12OC[C@]34[C@H]([C@@H](O)[C@@H]1O)[C@@]1(C)CC(=O)[C@H](O)[C@@H](C)[C@@H]1C[C@H]3OC(=O)[C@H](OC(=O)C=C(C)C)[C@@H]24 [JAVANICOLIDE E] | 1.49 | > 10 | 1.43 | 6.36 | > 10 | 
4 | COC(=O)[C@]12OC[C@@]34[C@H](C[C@H]5[C@H](C)C(=O)C(O[C@@H]6O[C@H](CO)[C@@H](O)[C@H](O)[C@H]6O)=C[C@]5(C)[C@H]3[C@@H](O)[C@@H]1O)OC(=O)[C@H](OC(=O)/C=C(\C)C(C)C)[C@@H]24 [BRUCEANTINOSIDE A] | > 10 | > 10 | > 10 | > 10 | > 10 | 
5 | CC1=C[C@H](O)[C@@H](O)[C@]2(C)[C@H]3[C@@H](O)[C@H](O)[C@@]4(C)OC[C@@]35[C@@H](C[C@@H]12)OC(=O)[C@H](O)[C@]54O [BRUCEINE E] | 2.2 | 6.7 | 2.2 | > 10 | 2.9 | 5
6 | COC(=O)[C@@]12OC[C@]34[C@H]([C@@H](O)[C@@H]1O)[C@@](C)(CC(=O)O)[C@H](C(C)=O)C[C@H]3OC(=O)[C@H](OC(=O)C=C(C)C)[C@@H]24 [BRUCEANIC ACID E] | > 10 | > 10 | > 10 | > 10 | > 10 | 
7 | COC(=O)[C@@]12OC[C@]34[C@H]([C@@H](O)[C@@H]1O)[C@@]1(C)CC(=O)C(O)=C(C)[C@@H]1C[C@H]3OC(=O)[C@H](OC(C)=O)[C@@H]24 [BRUCEINE B] | 0.12 | 2 | 0.81 | 1.3 | 0.81 | 1.9
8 | CC1=CC(=O)[C@@H](O)[C@]2(C)[C@H]3[C@@H](O)[C@H](O)[C@@]4(CO)OC[C@@]35[C@@H](C[C@@H]12)OC(=O)[C@H](O)[C@]54O [BRUCEINE H] | 0.33 | 1.3 | 2.1 | 9.3 | 2.8 | 
9 | COC(=O)[C@@]12OC[C@]34[C@H]([C@@H](O)[C@@H]1O)[C@@]1(C)C[C@H](O)C(=O)[C@@H](C)[C@@H]1C[C@H]3OC(=O)[C@H](OC(=O)C=C(C)C)[C@@H]24 [JAVANICOLIDE H] | 0.23 | > 10 | 0.52 | 0.95 | > 10 | 
10 | COC(=O)C[C@]1(C)[C@H]2[C@@H](O)[C@H](O)[C@@]3(C(=O)OC)OC[C@@]24[C@@H](C[C@H]1C(C)=O)OC(=O)[C@H](OC(=O)C=C(C)C)[C@@H]34 [BRUCEANIC ACID E METHYL ESTER] | > 10 | > 10 | > 10 | > 10 | > 10 | 
11 | CC(=O)[C@@H]1C[C@H]2OC(=O)[C@H](OC(=O)C=C(C)C)[C@H]3[C@]4(C(=O)O)OC[C@]23[C@H]([C@@H](O)[C@@H]4O)[C@@]1(C)CC(=O)O [BRUCEANIC ACID F] | > 10 | > 10 | > 10 | > 10 | > 10 | 
12 | COC(=O)[C@@]12OC[C@]34[C@H]([C@@H](O)[C@@H]1O)[C@@](C)(CC(=O)O)[C@H]([C@@H](C)C(=O)O)C[C@H]3OC(=O)[C@H](OC(=O)C=C(C)C)[C@@H]24 [JAVANIC ACID A] | > 10 | > 10 | > 10 | > 10 | > 10 | 
13 | CC1=CC(=O)[C@@H](O)[C@]2(C)[C@H]3[C@@H](O)[C@H](O)[C@]4(C)OC[C@@]35[C@@H](C[C@@H]12)OC(=O)[C@H](O)[C@]54O [BRUCEINE D] | 0.76 | 2 | 1.2 | 3.9 | 1.2 | 
14 | COC(=O)[C@@]12OC[C@@]34[C@@H](CC5=C(C)C(=O)C(O)=C[C@]5(C)[C@H]3[C@@H](O)[C@@H]1O)OC(=O)[C@H](OC(=O)C=C(C)C)[C@@H]24 [DEHYDROBRUSATOL] | 2.5 | > 10 | 4.8 | 7.3 | 3.3 | 
15 | C[C@@H]1C[C@H]2[C@@H]3CCC4=CC(=O)C=C[C@]4(C)[C@@]3(F)[C@@H](O)C[C@]2(C)[C@@]1(O)C(=O)CO [DEXAMETHASONE] |  |  |  |  |  | 0.0023
16 | CC(=O)O[C@H]1C(=O)[C@@]2(C)[C@H]([C@H](OC(=O)c3ccccc3)[C@]3(O)C[C@H](OC(=O)[C@H](O)[C@@H](NC(=O)c4ccccc4)c4ccccc4)C(C)=C1C3(C)C)[C@]1(OC(C)=O)CO[C@@H]1C[C@@H]2O [PACLITAXEL] | < 0.0001 |  |  |  |  | 
